Assay results from ChEMBL document CHEMBL1124215, “Improved delivery through biological membranes. 26. Design, synthesis, and pharmacological activity of a novel chemical delivery system for beta-adrenergic blocking agents” (1988).

Legend:
Oryctolagus cuniculus [1] = test: Effect on IOP of rabbits 0 min after administration (1%); assay type: functional
How it was run: (§1)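 IOP was read by pneumatonometer in unrestrained, unanesthetized rabbits after local propacaine drops. Drug was given as a 1% or 2.5% solution in pH 7.4 buffer or saline to both eyes, at least four rabbits per group; controls (at least three) received carrier only. Readings were taken at 30 and 60 min and at 2, 3, 4, 6 and 8 h. Values are mean ± SE; Student's t test.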

Oryctolagus cuniculus [2] = test: Percentage change of IOP in rabbits after 4 hr administration (1%) of compound; assay type: functional
How it was run: (§2)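 Rabbits received 1% or 2.5% drug solution in pH 7.4 buffer or saline in both eyes, at least four per group. A control group of at least three rabbits received carrier only. IOP was read by pneumatonometer in unrestrained, unanesthetized animals after one drop of 0.5% propacaine diluted 1:2 with saline. Readings were taken at 30 and 60 min and at 2–8 h. Values are mean ± SE, with significance by Student's t test.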

Oryctolagus cuniculus [3] = test: Percentage change of IOP in rabbits after 6 hr administration (1%) of compound; assay type: functional; how it was run: as §2
Oryctolagus cuniculus [4] = test: Percentage change of IOP in rabbits after 5 hr administration (1%) of compound; assay type: functional; how it was run: as §2
Oryctolagus cuniculus [5] = test: Percentage change of IOP in rabbits after 30 min administration (1%) of compound; assay type: functional; how it was run: as §2
Oryctolagus cuniculus [6] = test: Effect on IOP of rabbits 30 mins after administration (1%); assay type: functional; how it was run: as §1
Oryctolagus cuniculus [7] = test: Effect on IOP of rabbits 2 hr after administration (1%); assay type: functional; how it was run: as §1
Oryctolagus cuniculus [8] = test: Effect on IOP of rabbits 1 hr after administration (1%); assay type: functional; how it was run: as §1
Oryctolagus cuniculus [9] = test: Percentage change of IOP in rabbits after 0 min administration (1%) of compound; assay type: functional; how it was run: as §1
Oryctolagus cuniculus [10] = test: Effect on IOP of rabbits 8 hr after administration (1%); assay type: functional; how it was run: as §1
Oryctolagus cuniculus [11] = test: Effect on IOP of rabbits 3h after administration (1%); assay type: functional; how it was run: as §1
Oryctolagus cuniculus [12] = test: Percentage change of IOP in rabbits after 1 hr administration (1%) of compound; assay type: functional; how it was run: as §1
Oryctolagus cuniculus [13] = test: Percentage change of IOP in rabbits after 2 hr administration (1%) of compound; assay type: functional; how it was run: as §1
Oryctolagus cuniculus [14] = test: Percentage change of IOP in rabbits after 3h administration (1%) of compound; assay type: functional; how it was run: as §2
Oryctolagus cuniculus [15] = test: Effect on IOP of rabbits 4 hr after administration (1%); assay type: functional; how it was run: as §1
Oryctolagus cuniculus [16] = test: Effect on IOP of rabbits 6 hr after administration (1%); assay type: functional; how it was run: as §1
Oryctolagus cuniculus [17] = test: Effect on IOP of rabbits 5 hr after administration (1%); assay type: functional
Oryctolagus cuniculus [18] = test: Effect on IOP of rabbits 6 hr min after administration (2.5%); assay type: functional; how it was run: as §1
Oryctolagus cuniculus [19] = test: Percentage change of IOP in rabbits after 8 hr administration (1%) of compound; assay type: functional; how it was run: as §2
Oryctolagus cuniculus [20] = test: Percentage change of IOP in rabbits after 0 min administration (2.5%) of compound; assay type: functional; how it was run: as §1
Oryctolagus cuniculus [21] = test: Percentage change of IOP in rabbits after 2 hr administration (2.5%) of compound; assay type: functional; how it was run: as §1
Oryctolagus cuniculus [22] = test: Effect on IOP of rabbits 8 hr min after administration (2.5%); assay type: functional; how it was run: as §1
Oryctolagus cuniculus [23] = test: Concentration in iris-ciliary body of rabbit after 120 min administration of compound; assay type: functional, organism-based
How it was run: (§3)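 Adult male New Zealand albino rabbits (2.5–3.5 kg), at least four per time point. 100 µL of a 1% solution in saline was instilled topically into both eyes. Animals were killed at 30, 60 or 120 min. Cornea and iris-ciliary body were homogenized in methanol to 10% homogenates and deproteinized by centrifugation. Aqueous humor was analysed undiluted. HPLC was calibrated against spiked control-rabbit tissue. Values are mean ± SE, µg/g.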

Oryctolagus cuniculus [24] = test: Effect on IOP of rabbits 2hmin after administration (2.5%); assay type: functional; how it was run: as §1
Oryctolagus cuniculus [25] = test: Effect on IOP of rabbits 30 mins after administration (2.5%); assay type: functional; how it was run: as §1
Oryctolagus cuniculus [26] = test: Effect on IOP of rabbits 60 mins after administration (2.5%); assay type: functional; how it was run: as §1
Oryctolagus cuniculus [27] = test: Effect on IOP of rabbits 4 hr after administration (2.5%); assay type: functional; how it was run: as §1
Oryctolagus cuniculus [28] = test: Concentration in cornea of rabbit after 60 min administration of compound; assay type: functional, organism-based; how it was run: as §3
Oryctolagus cuniculus [29] = test: Effect on IOP of rabbits 0 min after administration (2.5%); assay type: functional; how it was run: as §1
Oryctolagus cuniculus [30] = test: Percentage change of IOP in rabbits after 6 hr administration (2.5%) of compound; assay type: functional; how it was run: as §2
Oryctolagus cuniculus [31] = test: Effect on IOP of rabbits 6 hr min after administration (1%); assay type: functional; how it was run: as §1
Oryctolagus cuniculus [32] = test: Effect on IOP of rabbits 8 hr min after administration (1%); assay type: functional; how it was run: as §1
Oryctolagus cuniculus [33] = test: Concentration of propranolone oxime in cornea of rabbit after 30 min administration of compound; assay type: functional, organism-based; how it was run: as §3
Oryctolagus cuniculus [34] = test: Concentration of propranolone oxime in iris-ciliary body of rabbit after 30 min administration of compound; assay type: functional, organism-based; how it was run: as §3
Oryctolagus cuniculus [35] = test: Concentration in iris -ciliary body of rabbit after 30 min administration of compound; assay type: functional, organism-based; how it was run: as §3
Oryctolagus cuniculus [36] = test: Concentration in cornea of rabbit after 30 min administration of compound; assay type: functional, organism-based; how it was run: as §3
Oryctolagus cuniculus [37] = test: Concentration of propranolone oxime in aqueous humor of rabbit after 30 min administration of compound; assay type: functional, organism-based; settings: Aqueous humor of eyeball; how it was run: as §3
Oryctolagus cuniculus [38] = test: Effect on IOP of rabbits 60 mins after administration (1%); assay type: functional; how it was run: as §1
Oryctolagus cuniculus [39] = test: Concentration of propranolone oxime in aqueous humor of rabbit after 60 min administration of compound; assay type: functional, organism-based; settings: Aqueous humor of eyeball; how it was run: as §3
Oryctolagus cuniculus [40] = test: Concentration in aqueous humor of rabbit after 60 min administration of compound; assay type: functional, organism-based; settings: Aqueous humor of eyeball; how it was run: as §3
Oryctolagus cuniculus [41] = test: Effect on IOP of rabbits 3h after administration (2.5%); assay type: functional; how it was run: as §1
Oryctolagus cuniculus [42] = test: Percentage change of IOP in rabbits after 3h administration (2.5%) of compound; assay type: functional; how it was run: as §2
Oryctolagus cuniculus [43] = test: Percentage change of IOP in rabbits after 60 min administration (1%) of compound; assay type: functional; how it was run: as §2
Oryctolagus cuniculus [44] = test: Concentration of propranolone oxime in cornea of rabbit after 60 min administration of compound; assay type: functional, organism-based; how it was run: as §3
Oryctolagus cuniculus [45] = test: Percentage change of IOP in rabbits after 4 hr administration (2.5%) of compound; assay type: functional; how it was run: as §2
Oryctolagus cuniculus [46] = test: Concentration in iris -ciliary body of rabbit after 60 min administration of compound; assay type: functional, organism-based; how it was run: as §3
Oryctolagus cuniculus [47] = test: Percentage change of IOP in rabbits after 30 min administration (2.5%) of compound; assay type: functional; how it was run: as §2
Oryctolagus cuniculus [48] = test: Percentage change of IOP in rabbits after 8 hr administration (2.5%) of compound; assay type: functional; how it was run: as §2
Oryctolagus cuniculus [49] = test: Percentage change of IOP in rabbits after 60 min administration (2.5%) of compound; assay type: functional; how it was run: as §2
Oryctolagus cuniculus [50] = test: Concentration in cornea of rabbit after 120 min administration of compound; assay type: functional, organism-based; how it was run: as §3

Q: Which IOP (Oryctolagus cuniculus [1]) does the source give for `CC(C)(C)NC[C@H](O)COc1nsnc1N1CCOCC1` (stereo in doubt) [TIMOLOL] here?
A: 28.44 mmHg

Q: And the Change (Oryctolagus cuniculus [2])?
A: -5.31%

Q: What about the Change (Oryctolagus cuniculus [3]) of the same molecule?
A: 1.2%

Q: What about the Change (Oryctolagus cuniculus [4]) of the same molecule?
A: -5.49%

Q: What about the Change (Oryctolagus cuniculus [5]) of the same molecule?
A: -2.43%

Q: And the IOP (Oryctolagus cuniculus [6])?
A: 27.75 mmHg

Q: And the IOP (Oryctolagus cuniculus [7])?
A: 24 mmHg

Q: What about the IOP (Oryctolagus cuniculus [8]) of the same molecule?
A: 24.3 mmHg

Q: And the Change (Oryctolagus cuniculus [9])?
A: 0%

Q: And the IOP (Oryctolagus cuniculus [10])?
A: 26.33 mmHg

Q: What about the IOP (Oryctolagus cuniculus [11]) of the same molecule?
A: 25.13 mmHg

Q: What about the Change (Oryctolagus cuniculus [12]) of the same molecule?
A: -14.6%

Q: And the Change (Oryctolagus cuniculus [13])?
A: -15.6%

Q: And the Change (Oryctolagus cuniculus [14])?
A: -11.6%

Q: What about the IOP (Oryctolagus cuniculus [15]) of the same molecule?
A: 26.93 mmHg

Q: What about the IOP (Oryctolagus cuniculus [16]) of the same molecule?
A: 28.78 mmHg

Q: What about the IOP (Oryctolagus cuniculus [17]) of the same molecule?
A: 26.88 mmHg

Q: Which results are given for `CC(C)NC/C(COc1cccc2ccccc12)=N\O`?
A: IOP (Oryctolagus cuniculus [1]): 27.8 mmHg; Change (Oryctolagus cuniculus [2]): -20.1%; IOP (Oryctolagus cuniculus [18]): 23.6 mmHg; Change (Oryctolagus cuniculus [19]): 0.5%; Change (Oryctolagus cuniculus [3]): -7.08%; Change (Oryctolagus cuniculus [20]): 0%; Change (Oryctolagus cuniculus [21]): -13.08%; IOP (Oryctolagus cuniculus [22]): 25.8 mmHg; Concentration (Oryctolagus cuniculus [23]): 0.4 µg/g; IOP (Oryctolagus cuniculus [24]): 22.6 mmHg; IOP (Oryctolagus cuniculus [25]): 26.5 mmHg; Change (Oryctolagus cuniculus [5]): -3.23%; IOP (Oryctolagus cuniculus [6]): 26.9 mmHg; IOP (Oryctolagus cuniculus [26]): 23.4 mmHg; IOP (Oryctolagus cuniculus [27]): 20.4 mmHg; Concentration (Oryctolagus cuniculus [28]): 1.1 µg/g; IOP (Oryctolagus cuniculus [29]): 26 mmHg; Change (Oryctolagus cuniculus [30]): >-9.23%; IOP (Oryctolagus cuniculus [31]): 25.8 mmHg; IOP (Oryctolagus cuniculus [32]): 27.9 mmHg; Concentration (Oryctolagus cuniculus [33]): 23.8 µg/g; Concentration (Oryctolagus cuniculus [34]): 7.8 µg/g; IOP (Oryctolagus cuniculus [7]): 23.4 mmHg; Concentration (Oryctolagus cuniculus [35]): 2.1 µg/g; Concentration (Oryctolagus cuniculus [36]): 1.7 µg/g; Change (Oryctolagus cuniculus [9]): 0%; Concentration (Oryctolagus cuniculus [37]): 0.8 µg/g; IOP (Oryctolagus cuniculus [11]): 23.3 mmHg; IOP (Oryctolagus cuniculus [38]): 24 mmHg; Concentration (Oryctolagus cuniculus [39]): 0.8 µg/g; Concentration (Oryctolagus cuniculus [40]): 0.7 µg/g; IOP (Oryctolagus cuniculus [41]): 21.2 mmHg; Change (Oryctolagus cuniculus [42]): >-18.46%; Change (Oryctolagus cuniculus [13]): -15.8%; Change (Oryctolagus cuniculus [14]): -16.2%; Change (Oryctolagus cuniculus [43]): >-11.51%; Concentration (Oryctolagus cuniculus [44]): 16.4 µg/g; Change (Oryctolagus cuniculus [45]): -21.5%; Concentration (Oryctolagus cuniculus [46]): 1.8 µg/g; IOP (Oryctolagus cuniculus [15]): 22.2 mmHg; Change (Oryctolagus cuniculus [47]): 1.92%; Change (Oryctolagus cuniculus [48]): -0.77%; Change (Oryctolagus cuniculus [49]): -10%; Concentration (Oryctolagus cuniculus [50]): 1.1 µg/g
